E coli WT exp – E. coli BW25113 growth inhibition, expanded screen | OD600 absorbance | growth inhibition, % at 100 µM | 98,000 tested, 0.15% active;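 active = growth inhibition above about 50% at one test dose, limit read from the data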;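 also: growth measured after 20 h incubation at 37 °C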
PLAP activator – activates human placental alkaline phosphatase; purified PLAP enzyme, luminescent substrate read-out; stronger effect = higher value; activation fold at 20 µM; 96,000 tested, 1.2% active; P05187; in the data active = activation fold above about 2
Target sequence (P05187 whole entry, looked up): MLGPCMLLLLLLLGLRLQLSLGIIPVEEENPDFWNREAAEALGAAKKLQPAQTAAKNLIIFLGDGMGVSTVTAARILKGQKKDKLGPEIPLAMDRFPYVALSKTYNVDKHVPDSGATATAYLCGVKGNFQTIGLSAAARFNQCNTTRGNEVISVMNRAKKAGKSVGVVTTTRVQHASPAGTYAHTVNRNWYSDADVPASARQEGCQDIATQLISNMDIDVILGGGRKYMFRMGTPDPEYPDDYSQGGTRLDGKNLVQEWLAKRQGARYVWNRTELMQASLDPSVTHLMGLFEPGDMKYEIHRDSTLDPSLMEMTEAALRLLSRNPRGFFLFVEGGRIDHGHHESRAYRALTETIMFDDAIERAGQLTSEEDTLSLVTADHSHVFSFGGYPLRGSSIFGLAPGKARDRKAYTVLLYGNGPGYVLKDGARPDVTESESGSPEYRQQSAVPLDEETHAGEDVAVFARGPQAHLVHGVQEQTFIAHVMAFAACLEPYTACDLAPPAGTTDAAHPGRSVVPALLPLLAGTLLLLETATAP
PostGolgi yeast – growth inhibition of a yeast mutant, post-Golgi transport screen; post-Golgi transport phenotypic cell assay; inhibition, % at 10 µM; 98,000 tested, 0.9% active;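 also: yeast cells grown in 1536-well plates; yeast grown about 18 h at 30C before absorbance read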
PostGolgi ctrl – growth of the yeast control strain, post-Golgi counter-screen. efflux-deficient yeast background strain, growth absorbance A615, 16 h. inhibition, % at 10 µM. 98,000 tested, 5% active. AID 738
tolC growth inh – E. coli tolC mutant growth inhibition. growth inhibition, % at 10 µM (by protocol). E. coli BW25113 tolC mutant growth, OD615. 65,000 tested, 2.2% active. AID 573;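 active = growth inhibition at or above a cutoff equal to the mean over every tested compound plus 3 SD, cut at about 60% in these data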;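 also: growth measured after 20 h incubation at 37 °C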
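Test system – E. coli BW25113 ΔtolC::kan, tolC deletion mutant strain · Detection – OD at 615 nm · Buffer or medium – LB with kanamycin 50 µg/mL · Times – 20 h compound exposure of bacteria at 37 °C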
The depositor's hits bear a star; x = no result given. An excerpt weighted towards active compounds, which were near 7.2% of everything screened. Rule as the data show it, unless noted: active = inhibition above about 30%; inactive = the rest.

SMILES	E coli WT exp	PLAP activator	PostGolgi yeast	PostGolgi ctrl	tolC growth inh
Cc1cc2c(ncn2Cc2ccccc2)c([N+](=O)[O-])c1C	7	0.8	2	0	x
Cc1ccc(Nc2cc(C)nn2-c2nc(C)cc(C)n2)cc1	-5	1.3	-4	39*	13
Cc1ccc(Cn2nnnc2CN2CCC(O)(c3ccccc3F)CC2)cc1	-1	x	5	18	2
c1ccc(OCc2nn3c(Cn4cnc5ccccc54)nnc3s2)cc1	10	0.7	-5	42*	29
CN(C)c1ccc(-c2nn3c(C4CCCCC4)nnc3s2)cc1	-10	1.7	0	20	58
CCn1c(=O)c(C(=O)Nc2cnccn2)c(O)c2ccccc21	x	1	x	x	19
COc1ccc(S(=O)(=O)N2CCN(c3c(C)cccc3C)CC2)cc1OC	-3	1.6	11	31*	34
COc1cccc(-c2nnc(SCC(=O)Nc3ccc(S(N)(=O)=O)cc3)n2C)c1	-10	1.4	-5	11	-12
COc1ccc(-n2ccc(-c3nn(-c4cccc(C(F)(F)F)c4)ccc3=O)n2)cc1	1	1.3	7	31*	x
CCS(=O)(=O)N1CCC(C(=O)NCc2cc(OC)ccc2OC)CC1	-7	1.3	-1	-2	x
O=C(Nc1ccccc1)C1=C(O)CC(c2ccco2)CC1=Nc1ccccc1 (stereo not drawn)	-1	0.9	69*	31*	12
COc1ccc(-n2ccnc2SCC(=O)Nc2ccccc2)cc1	0	1.1	6	37*	19
Cn1c(=O)c(C(=O)c2ccccc2)nc2ccccc21	-1	0.9	-3	-8	0
CCCC(=O)Nc1ccc(C(=O)NNC(=S)NC(=O)c2cccs2)cc1	-11	2.4*	18	-4	x
Cc1cnc(NC(=O)C2COc3ccccc3O2)s1 (stereo not drawn)	9	1	10	3	x
O=C(Cn1nnc2c(cnn2-c2ccccc2)c1=O)N1CCN(c2ccccc2F)CC1	-8	1.4	-5	37*	49
O=C(NCc1ccccn1)c1coc(=O)c(Br)c1	-1	1.3	-4	0	-4
COc1ccccc1NC(=O)N1CCCC(c2nc3c(nnn3Cc3ccc(C)cc3)c(=O)[nH]2)C1 (stereo not drawn)	0	1.1	-10	4	14
COc1cc2nc(SCc3ccc(F)cc3)n(Cc3cccs3)c(=N)c2cc1OC	2	1.1	14	9	x
CNC(=S)N1N=C(c2ccc(OC)cc2)CC1c1ccc(N(C)C)cc1 (stereo not drawn)	-10	1.1	-3	3	x
Cc1ccc(N2CCN(CC(O)COC3CCCCC3)CC2)cc1 (stereo not drawn)	3	1.3	10	19	-4
COc1ccc(-c2nc3ccccc3n2Cc2ccc(C)cc2)cc1	3	1.1	31*	43*	x
COC(=O)c1n[nH]c2ccccc12	9	1	2	1	-4
O=C(NCc1ccc2c(c1)OCO2)c1cccc(S(=O)(=O)N2CCCCC2)c1	-21	x	7	31*	20
Cc1cc(Cl)c(S(=O)(=O)N2CCN(c3ccc(F)cc3)CC2)cc1OCC(=O)NC1CCCCC1	-10	1.7	3	3	x
SMILES	E coli WT exp	PLAP activator	PostGolgi yeast	PostGolgi ctrl	tolC growth inh
CC(C(=O)Nc1nc2ccccc2[nH]1)N1C(=O)C2CC=CCC2C1=O (stereo not drawn)	1	2*	2	25	-3
C=CCN(C(=O)c1cccc(S(=O)(=O)N2CCN(C)CC2)c1)c1nc(-c2ccccc2)cs1	1	1.7	35*	22	x
O=C1c2cccc3c(Cl)ccc(c23)C(=O)N1O	24	0.9	4	34*	58
O=C(CNS(=O)(=O)c1ccccc1)Nc1ccc(C(F)(F)F)cc1	-6	1.1	-1	14	x
O=C(/C=C/c1ccc(Cl)cc1)N1CCN(c2ncccn2)CC1	1	0.8	7	-2	x
Cc1cc(C)nc(SCc2nc(N)nc(-c3ccccc3O)n2)n1	1	1.3	15	6	14
Cc1c(-n2cc(C(=O)O)c(=O)c3cc(F)c(N4CCCC4)c(F)c32)c(=O)n(-c2ccccc2)n1C	x	1	x	x	-29
Clc1ccccc1-c1nnc2sc(-c3ccccn3)nn12	x	x	x	x	-10
CCc1nc(SCC(=O)N2c3ccccc3CC2C)c2c(C)c(C)sc2n1 (stereo not drawn)	-18	1.4	1	33*	x
O=C1CC(N2CCN(c3ccc(Cl)c(Cl)c3)CC2)C(=O)N1 (stereo not drawn)	4	1.1	52*	-5	-2
N/C(=N\OS(=O)(=O)c1ccc(Br)cc1)c1ccncc1	18	0.8	3	-2	x
COc1ccc(C)cc1NC(=O)c1nnn(Cc2cc(C)ccc2C)c1N	1	0.9	1	18	19
CCOC(=O)N1CCN(C(=O)c2ccc3c(c2)sc2nc(-c4ccc(OC)cc4)cn23)CC1	-4	1.4	1	11	0
CCN(CC)c1nc(N)c2c(N)n(-c3ccccc3C)c(=S)c(C#N)c2c1C#N	0	1.4	-3	2	-5
O=C(NCc1ccc2c(c1)OCO2)c1ccc(-n2cnnn2)cc1	9	0.9	41*	1	-20
CCc1c(C)nc(Nc2nc(C)c3ccc(OC)cc3n2)[nH]c1=O	-12	x	5	14	x
COc1cccc(C(=O)Nc2ccccc2)c1	2	1.1	15	0	x
CC(C)(C)C(=O)O/N=C1/C(=O)N(c2ccccc2)c2ccccc21	-6	1.1	15	40*	x
CCCNC(=O)c1ccc2c(c1)C1C3CCC(C3)C1C(c1ccccc1)N2 (stereo not drawn)	-25	2.6*	-3	36*	x
CCOc1ccc(N(C(C)C(=O)NCc2ccco2)S(C)(=O)=O)cc1 (stereo not drawn)	-10	2*	5	0	x
Cc1ccc(-n2c(=O)cc(NCc3cccnc3)[nH]c2=O)cc1	-6	1	3	25	-7
CC(C)CC(=O)O/N=C1\C(=O)N(c2ccccc2)c2ccccc21	-6	1	2	22	x
O=C1c2ccccc2NC(c2c(Cl)cccc2Cl)N1Cc1ccccc1 (stereo not drawn)	-22	1.2	65*	42*	x
c1ccc(-c2c(-c3ccccc3)n(Cc3ccco3)c3ncnc(NCCCn4ccnc4)c23)cc1	13	90	96*	94*	x
Clc1ccc(OCCn2ccnc2)c2ccccc12	64*	1.1	0	19	100*
SMILES	E coli WT exp	PLAP activator	PostGolgi yeast	PostGolgi ctrl	tolC growth inh
OC(CNCc1ccco1)Cn1c2ccc(Br)cc2c2cc(Br)ccc21 (stereo not drawn)	-5	1.1	106*	99*	x
Cc1ccc(C(=O)N/C(=C\c2ccc(-c3cc(Cl)ccc3Cl)o2)C(=O)NCc2cccnc2)cc1	-23	x	1	9	x
COc1ccc(C(=O)NC(C)(C)C)cc1S(=O)(=O)N1CCCC1	8	1	2	4	x
O=C(CCNc1ccc(F)cc1)c1ccco1	6	0.9	0	2	3
C=CCc1c(C)nc2c(C(=O)O)cnn2c1C	-5	1	7	31*	-9
COc1ccc(S(=O)(=O)Nc2ccccc2OC)cc1C	-3	1.1	-1	9	6
CC(=O)Nc1nc2ccccc2n1Cc1ccccc1C	4	1.8	-11	-4	98*
